GSK3A inh: human GSK-3 alpha kinase inhibition; ADP-Glo luminescence, 60 min; inhibition, % at 10 µM; actives 0.1% (n = 320,000);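 active = more than half of replicates show inhibition above 20%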;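 also: GST-tagged GSK-3 alpha with peptide substrate and 25 µM ATP; 0% = DMSO neutral wells and 100% = GW8510 positive control wells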
Target sequence (P49840 whole entry, looked up): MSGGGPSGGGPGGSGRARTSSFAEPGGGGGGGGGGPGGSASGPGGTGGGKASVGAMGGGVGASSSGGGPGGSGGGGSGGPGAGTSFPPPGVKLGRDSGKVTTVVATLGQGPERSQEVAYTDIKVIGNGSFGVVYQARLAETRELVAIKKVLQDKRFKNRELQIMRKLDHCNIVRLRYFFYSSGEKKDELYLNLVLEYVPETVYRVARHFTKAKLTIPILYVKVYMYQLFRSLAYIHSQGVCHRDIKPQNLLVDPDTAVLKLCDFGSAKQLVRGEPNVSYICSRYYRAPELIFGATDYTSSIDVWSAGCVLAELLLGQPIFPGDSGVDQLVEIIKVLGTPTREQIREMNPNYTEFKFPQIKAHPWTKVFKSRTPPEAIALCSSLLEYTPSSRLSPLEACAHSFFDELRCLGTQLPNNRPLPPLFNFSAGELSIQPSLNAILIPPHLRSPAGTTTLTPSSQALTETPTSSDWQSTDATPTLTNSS
CDK5 inh: CDK5/p35 (human) kinase inhibition | Recombinant CDK5/p35, ADP-Glo luminescence, 60 min | Q00535+Q15078 | actives 0.01% (n = 330,000) | AID 488839 | inhibition, % at 10 µM;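 active = highest replicate inhibition of at least 50% and at least 75% of replicates reaching 50%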;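 also: plate controls were DMSO neutral control for no effect and GW8510 at 10 µM for full effect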
Dyrk1A ADPGlo: Dyrk1A (rat) kinase inhibition | Q63470 | ADP-Glo luminescence, NFATc1 peptide | inhibition, % at 12.5 µM | actives 0.43% (n = 310,000) | AID 504441; in the data active = inhibition above about 50%;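 also: plate controls were vehicle with enzyme for no effect and no enzyme for full effect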
GSK3beta inhib: inhibitors of human GSK3beta kinase. activity score (negative = inhibition), % at 10 µM. actives 0.038% (n = 300,000). P49841. GST-GSK3beta kinase, ADP-Glo luminescence, 60 min; active compounds read low;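 active = more than half of replicate wells score below -50%, meaning over 50% inhibition versus plate controls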;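 also: 0% = median DMSO wells and -100% = median GW8510 positive control wells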
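Assay system: GST-fused GSK3beta enzyme, cell-free / Medium: Tris pH 7.5 buffer with MgCl2, DTT, BSA, heparin / Also added: peptide substrate plus 25 µM ATP (final) / Compound: 10 µM single point / Timing: kinase reaction with compound 60 min at room temperature / Detection: ADP-Glo luminescence / Benchmarks: DMSO neutral wells and GW8510 at 20 µM as positive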
STK33 inh: blocks human STK33 kinase activity. Q9BYT3. purified STK33, MBP phosphorylation, ADP-Glo luminescence. inhibition, % at 10 µM. actives 0.073% (n = 320,000). AID 2661;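 active = inhibition at or above 25%, using the most active replicate where run in duplicate; inactive = inhibition below 25%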
ADP-Glo artifact: counter-screen for Dyrk1A inhibitors: ADP-Glo luciferase artifacts. shares compounds with Dyrk1A ADPGlo. ADP-Glo luciferase artifact assay, no Dyrk1A, luminescence. AC50, µM (highest dose often 12 µM), for the others: at the top dose activity change, negative = inhibition. 1,300 tested, under 10 active;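 active = fitted half-maximal dose AC50 no more than ten times the top valid tested dose, with luminescence dropping as dose rises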
* = called active by the depositor; · = no result given. Only a selection was taken, and hits are over-represented in it overall.

SMILES	GSK3A inh	CDK5 inh	Dyrk1A ADPGlo	GSK3beta inhib	STK33 inh	others
CC(=O)N1CCc2c(sc(NC(=O)CN3C(=O)CCC3=O)c2C(N)=O)C1	92.7*	11.9	28.3	-78.6*	0.1
O=C(CSc1nc(N2CCCCC2)nc(N2CCCCC2)n1)c1ccccc1	0.5	0.7	5.1	2.5	28.3*
CCOC(=O)C[C@H]1c2cc(C(F)(F)F)ccc2S(=O)(=O)N1C(C)C	0.7	1.6	53.5*	-3.0	-2.6	ADP-Glo artifact=11.6%
Fc1ccc(NC(=S)Nc2cccc3cnccc23)cc1	12.3	4.8	59.5*	-2.2	6.5	ADP-Glo artifact=9.3%
O=c1oc(-c2ccc(O)c(O)c2)cc2cc(O)cc(O)c12	·	2.8	73.2*	·	·	ADP-Glo artifact=6.7%
COc1cc(C2NC(=O)N(C)C(C)=C2C(=O)OCc2ccccc2)cc(Br)c1O (centres undefined)	-0.5	0.9	·	-1.1	-1.0
COc1ccccc1N(CC1CO1)S(=O)(=O)c1ccc(C)cc1 (centres undefined)	-3.1	0.3	2.6	1.3	-0.6
CCCCc1ccc(NC(=S)N2CCCC(C)C2)cc1 (centres undefined)	2.4	-2.3	0.6	0.8	-0.7
Nc1nc(NCCCN2CCOCC2)nc(Nc2cccc(Cl)c2)c1[N+](=O)[O-]	77.9*	-0.5	-0.1	-76.7*	2.5
O=C(Cn1cnc2ccccc21)Nc1ccc2c(c1)OCCCO2	-3.5	-0.4	·	·	-0.3
O=C(NCCc1ccccc1)C1CCC(=O)N(Cc2cccc(C(F)(F)F)c2)C1 (centres undefined)	-0.9	0.4	3.5	-0.2	-0.3
Nc1ncc(-c2ccccc2)c(-c2ccc(O)cc2O)n1	59.9*	5.8	37.7	-35.3	15.9
Cc1ncc(CO)c(/C=N/NC(=S)Nc2ccc(F)cc2)c1O	5.5	-2.1	3.2	2.5	-2.2
Cc1ccnc(NC(=O)CCC(=O)N(CC(=O)NCc2ccccc2)Cc2cccs2)c1	50.9*	-0.5	0.4	-23.3	-0.2
C[C@@H]1O[C@@H](O[C@H]2[C@H](O)[C@@H](O)[C@H](Oc3c(-c4ccc(O)c(O)c4)oc4cc(O)cc(O)c4c3=O)O[C@@H]2CO)[C@H](O)[C@H](O)[C@H]1O	13.1	3.1	52.1*	·	4.6	ADP-Glo artifact=7.5%
COc1ccc(-c2cnc(N)nc2-c2ccc(OCc3ccccc3)cc2O)cc1	·	2.5	2.1	1.6	0.1
O=c1oc(Nc2cccc(F)c2)nc2ccccc12	-1.6	0.7	8.2	2.8	0.2
N#CC(C(=O)c1ccccc1)=C1SCCS1	-3.3	0.5	·	-4.6	-0.2
O=C(Nc1ccsc1C(=O)O)c1ccccc1	1.7	-1.6	8.0	2.1	2.3
CN(C)S(=O)(=O)c1cccc(NC(=S)Nc2ccc3cn[nH]c3c2)c1	22.4	2.4	·	-0.6	47.5*
Nc1ccc2c(c1)C(=O)c1ccccc1-2	-0.9	-4.4	6.7	0.3	-1.7
CC(=O)N1CCc2cc(S(=O)(=O)NC(C(=O)NC(C)c3ccccc3)C(C)C)ccc21 (centres undefined)	-2.3	0.0	2.5	-3.8	-2.4
O=C(Nc1ccccc1Cl)c1csc(-c2cccnc2)n1	3.6	1.3	74.9*	-1.5	7.9	ADP-Glo artifact=11.4%
NC(=O)c1c(NC(=O)CN2C(=O)CCC2=O)sc2c1CCCCC2	17.0	11.2	8.7	-8.2	0.4
O=C(NCCc1ccccn1)C1CCCN1S(=O)(=O)c1ccc(Cl)cc1 (centres undefined)	-3.8	-0.3	-1.0	·	0.8
SMILES	GSK3A inh	CDK5 inh	Dyrk1A ADPGlo	GSK3beta inhib	STK33 inh	others
CN1CCC(N(C)C(=O)COc2ccccc2Cl)CC1	-0.8	-0.3	0.3	·	-1.7
CN(C)S(=O)(=O)c1cccc(NC(=S)Nc2cccc3cnccc23)c1	·	2.1	55.8*	2.1	·	ADP-Glo artifact=8.1%
O=C(N/N=C/c1ccccn1)c1cc(-c2ccccc2Cl)n[nH]1	1.6	-5.5	51.1*	-1.1	1.1	ADP-Glo artifact=8.8%
Cc1ccc(NC(=O)COC(=O)c2ccc(F)cc2Cl)c(Br)c1	-1.6	0.5	·	1.5	-0.8
COCCCNc1nc(N)c([N+](=O)[O-])c(N2CCCCCC2)n1	54.2*	0.6	19.7	0.2	0.2
CC(=O)N1CCc2c(sc(NC(=O)CN3C(=O)c4ccccc4C3=O)c2C(N)=O)C1	38.6	11.5	38.7	-51.5*	1.4
Cc1ccc([N+](=O)[O-])cc1N	-2.6	-3.5	-1.2	0.4	·
O=C(NNC(=O)c1ccc([N+](=O)[O-])cc1C(=O)O)c1ccncc1	-1.1	-1.0	4.1	-0.4	0.1
Cc1ccc(S(=O)(=O)N(C)C)cc1NC(=S)Nc1cccc2ccccc12	3.1	1.2	3.6	-0.8	-0.6
COc1cc(/C=N/N2C(=O)CSC2=S)ccc1O	7.6	3.6	52.2*	-4.8	0.5	ADP-Glo artifact=9.5%
Cc1occc1C(=O)N/N=C/c1ccc(N(C)C)cc1	30.4	29.3	43.7	-26.7	28.5*
Nc1nc(NCCCN2CCOCC2)nc(Nc2ccc(Cl)cc2)c1[N+](=O)[O-]	56.7*	·	·	-26.7	1.0
Cc1ccc(Nc2nc(NCCCN3CCOCC3)nc(N)c2[N+](=O)[O-])cc1	57.5*	0.0	42.0	-1.6	0.5
Cc1ccc(C)c(-c2nnc(NC(=O)Cc3ccc(F)cc3)o2)c1	1.1	0.1	-4.7	0.8	1.4
Cc1cccnc1NC(=O)CSc1nnc(CNC(=O)c2cccc([N+](=O)[O-])c2)n1C	2.0	-0.6	-10.9	-0.9	-0.3
CC(NC(=O)c1ccccc1Cl)C(=O)OCc1cn2cc(Cl)ccc2n1 (centres undefined)	-1.3	0.0	·	·	-0.9
O=C1c2cccc3cccc(c23)C(=O)C1(O)O	1.0	-1.9	78.7*	-0.9	0.5
COc1cccc(-c2sc3ccccc3c2-c2ccc(OCCN3CCCC3)cc2)c1	1.0	2.6	50.7*	·	-0.3	ADP-Glo artifact=9.0%
COc1ccc(NC(=S)Nc2cccc3cnccc23)cc1	3.8	·	56.0*	1.5	3.8	ADP-Glo artifact=7.4%
Nc1nc(Nc2cccc(Cl)c2)nc(NCc2ccco2)c1[N+](=O)[O-]	10.7	0.3	7.0	-3.5	1.6
N=C(N)N=Nc1c(O)[nH]c2ccc(Br)cc12	-1.8	33.7	62.6*	-34.2	-1.0	ADP-Glo artifact=8.3%
Oc1ccc(-c2csc(-c3cccnc3)n2)cc1O	7.5	4.2	50.9*	-3.2	4.0	ADP-Glo artifact=7.0%
O=c1c(OC2OC(CO)C(O)C(O)C2OC2OC(CO)C(O)C(O)C2O)c(-c2ccc(O)cc2)oc2cc(O)cc(O)c12 (centres undefined)	-1.8	0.8	23.4	·	3.2
O=c1c(O[C@@H]2O[C@H](CO)C(O)C2O)c(-c2ccc(O)c(O)c2)oc2cc(O)cc(O)c12 (some centres undefined)	17.9	-0.6	63.5*	·	6.3	ADP-Glo artifact=13.2%
O=c1cc(-c2ccccc2Cl)oc2c([N+](=O)[O-])c(O)cc(O)c12	39.3	4.7	82.8*	-53.0*	1.9	ADP-Glo artifact=11.6%
Cc1ccc(Nc2nc(NCCCN3CCOCC3)nc(N)c2[N+](=O)[O-])cc1C	·	0.0	-7.0	-30.9	·
CCC1(C)NC(=O)N(CC(=O)Nc2sc3c(c2C(N)=O)CCC3)C1=O (centres undefined)	58.3*	6.8	48.1	-32.8	2.0

High-throughput results (PubChem BioAssay)
